Assay results: ChEMBL document CHEMBL3739417, “Synthesis and biological evaluation of novel 4,5-disubstituted 2H-1,2,3-triazoles as cis-constrained analogues of combretastatin A-4” (2015)

Tests used:
Format in all cases: functional
786-0 = test: Growth inhibition of human 786-0 cells after 48 hrs by sulforhodamine B assay; conditions: 786-0, 48 h
Outline: (§1)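 NCI-60 panel screen by SRB assay (Rubinstein method). Percentage growth taken from optical density of SRB colour, read before and 48 hrs after exposure to compound or vehicle control. All analogues first screened at 10^-5 M. Analogues giving 60% growth inhibition at that level in at least eight lines then went to a five-concentration dose-response study.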

NCI-H23 = test: Growth inhibition of human NCI-H23 cells after 48 hrs by sulforhodamine B assay; conditions: NCI-H23, 48 h; outline: as §1
ACHN = test: Growth inhibition of human ACHN cells after 48 hrs by sulforhodamine B assay; outline: as §1
[1] = Growth inhibition of human UO31 cells after 48 hrs by sulforhodamine B assay; conditions: UO-31, 48 h; outline: as §1
[2] = Growth inhibition of human HCT116 cells after 48 hrs by sulforhodamine B assay; conditions: HCT-116, 48 h; outline: as §1
MDA-MB-468 = test: Growth inhibition of human MDA-MB-468 cells after 48 hrs by sulforhodamine B assay; conditions: MDA-MB-468, 48 h; outline: as §1
[3] = Growth inhibition of human LOXIMVI cells after 48 hrs by sulforhodamine B assay; conditions: LOX IMVI; outline: as §1
[4] = Growth inhibition of human SKOV3 cells after 48 hrs by sulforhodamine B assay; conditions: SK-OV-3, 48 h; outline: as §1
CCRF-CEM = test: Growth inhibition of human CCRF-CEM cells after 48 hrs by sulforhodamine B assay; outline: as §1
[5] = Growth inhibition of human SF295 cells after 48 hrs by sulforhodamine B assay; conditions: SF-295, 48 h; outline: as §1
A498 = test: Growth inhibition of human A498 cells after 48 hrs by sulforhodamine B assay; conditions: A498, 48 h
Outline: (§2)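 NCI-60 sulforhodamine B screen. Compounds were first tested at a single dose of 10⁻⁵ M; hits, defined as ≥60% growth inhibition in at least eight lines, went on to a five-concentration dose–response. SRB optical density was read before and 48 h after exposure to compound or vehicle. Percentage growth was calculated from OD.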

[6] = Growth inhibition of human DU145 cells after 48 hrs by sulforhodamine B assay; conditions: DU-145, 48 h; outline: as §1
[7] = Growth inhibition of human COLO205 cells after 48 hrs by sulforhodamine B assay; conditions: COLO 205, 48 h; outline: as §1
[8] = Growth inhibition of human RPMI8226 cells after 48 hrs by sulforhodamine B assay; conditions: RPMI-8226, 48 h; outline: as §1
[9] = Growth inhibition of human HOP92 cells after 48 hrs by sulforhodamine B assay; conditions: HOP-92, 48 h; outline: as §1
A549 = test: Growth inhibition of human A549/ATCC cells after 48 hrs by sulforhodamine B assay; conditions: A549, 48 h; outline: as §1
[10] = Growth inhibition of human SF268 cells after 48 hrs by sulforhodamine B assay; conditions: SF-268, 48 h; outline: as §1
[11] = Growth inhibition of human OVCAR3 cells after 48 hrs by sulforhodamine B assay; conditions: OVCAR-3, 48 h; outline: as §2
[12] = Growth inhibition of human IGROV1 cells after 48 hrs by sulforhodamine B assay; conditions: IGROV-1, 48 h; outline: as §1
MCF7 = test: Growth inhibition of human MCF7 cells after 48 hrs by sulforhodamine B assay; conditions: MCF7, 48 h; outline: as §1
[13] = Growth inhibition of human NCI-ADR-RES cells after 48 hrs by sulforhodamine B assay; outline: as §1
HT-29 = test: Growth inhibition of human HT-29 cells after 48 hrs by sulforhodamine B assay; conditions: HT-29, 48 h; outline: as §1
MDA-MB-231 = test: Growth inhibition of human MDA-MB-231 cells after 48 hrs by sulforhodamine B assay; conditions: MDA-MB-231, 48 h; outline: as §1
SK-MEL-2 = test: Growth inhibition of human SK-MEL-2 cells after 48 hrs by sulforhodamine B assay; conditions: SK-MEL-2, 48 h; outline: as §1
U-251 = test: Growth inhibition of human U251 cells after 48 hrs by sulforhodamine B assay; conditions: U-251, 48 h; outline: as §1
[14] = Growth inhibition of human HCT15 cells after 48 hrs by sulforhodamine B assay; conditions: HCT-15, 48 h; outline: as §1
[15] = Growth inhibition of human MOLT4 cells after 48 hrs by sulforhodamine B assay; conditions: MOLT-4, 48 h; outline: as §1
[16] = Growth inhibition of human SNB75 cells after 48 hrs by sulforhodamine B assay; conditions: SNB-75, 48 h; outline: as §1
[17] = Growth inhibition of human HCC2998 cells after 48 hrs by sulforhodamine B assay; conditions: HCC 2998, 48 h; outline: as §1
KM12 = test: Growth inhibition of human KM12 cells after 48 hrs by sulforhodamine B assay; conditions: KM12, 48 h; outline: as §1
SR = test: Growth inhibition of human SR cells after 48 hrs by sulforhodamine B assay; outline: as §1
[18] = Growth inhibition of human PC3 cells after 48 hrs by sulforhodamine B assay; conditions: PC-3, 48 h; outline: as §1
MDA-MB-435 = test: Growth inhibition of human MDA-MB-435 cells after 48 hrs by sulforhodamine B assay; conditions: MDA-MB-435, 48 h; outline: as §2
NCI-H460 = test: Growth inhibition of human NCI-H460 cells after 48 hrs by sulforhodamine B assay; conditions: NCI-H460, 48 h; outline: as §1
[19] = Growth inhibition of human SW620 cells after 48 hrs by sulforhodamine B assay; conditions: SW-620, 48 h; outline: as §1
CAKI-1 = test: Growth inhibition of human CAKI-1 cells after 48 hrs by sulforhodamine B assay; conditions: CAKI-1, 48 h; outline: as §1
[20] = Growth inhibition of human HL-60(TB) cells after 48 hrs by sulforhodamine B assay; conditions: HL-60, 48 h; outline: as §1
[21] = read-out: LD50 (the source's name)

In the case of COc1cc(-c2n[nH]nc2-c2ccc3ccccc3n2)cc(OC)c1OC, the GI50 (786-0) is reported as 43 nM, the LC50 (concentration killing 50% of cells) (786-0; read-out: LD50) is reported as > 100000 nM and the GI50 (NCI-H23) is reported as 65 nM. For the same compound, the LC50 (concentration giving 50% cell kill) (NCI-H23; read-out: LD50) was > 100000 nM, the GI50 (ACHN) was 81 nM and the CC50 (ACHN; [21]) was > 100000 nM. For the same compound, the GI50 [1] was 92 nM, the LC50 (concentration killing 50% of cells) ([1]; read-out: LD50) was > 100000 nM and the GI50 [2] was 40 nM. The CC50 [2, 21] was > 100000 nM, the GI50 (MDA-MB-468) was 35 nM and the CC50 (MDA-MB-468; [21]) was > 100000 nM. The GI50 [3] was 65 nM, the CC50 [3, 21] was > 100000 nM and the GI50 [4] was 75 nM. For the same compound, the LC50 (concentration killing 50% of cells) ([4]; read-out: LD50) was > 100000 nM, the GI50 (CCRF-CEM) was 37 nM and the LC50 (concentration killing 50% of cells) (CCRF-CEM; read-out: LD50) was > 100000 nM. For the same compound, the GI50 [5] was 14 nM, the CC50 [5, 21] was > 100000 nM and the GI50 (A498) was 33 nM. The LC50 (50% net cell kill) (A498; read-out: LD50) was > 100000 nM, the GI50 [6] was 27 nM and the CC50 [6, 21] was > 100000 nM. For the same compound, the GI50 [7] was 228 nM, the CC50 [7, 21] was > 100000 nM and the GI50 [8] was 37 nM. For the same compound, the CC50 [8, 21] was > 100000 nM, the GI50 [9] was 99 nM and the CC50 [9, 21] was > 100000 nM. For the same compound, the GI50 (A549) was 54 nM, the CC50 (A549; [21]) was > 100000 nM and the GI50 [10] was 503 nM. For the same compound, the CC50 [10, 21] was > 100000 nM, the GI50 [11] was 11 nM and the LC50 (concentration giving 50% net cell kill) ([11]; read-out: LD50) was > 100000 nM. For the same compound, the GI50 [12] was 65 nM, the CC50 [12, 21] was > 100000 nM and the GI50 (MCF7) was 27 nM. For the same compound, the CC50 (MCF7; [21]) was > 100000 nM, the GI50 [13] was 23 nM and the CC50 [13, 21] was > 100000 nM. The GI50 (HT-29) was 214 nM, the LC50 (concentration killing 50% of cells) (HT-29; read-out: LD50) was > 100000 nM and the GI50 (MDA-MB-231) was 94 nM. The CC50 (MDA-MB-231; [21]) was > 100000 nM, the GI50 (SK-MEL-2) was 27 nM and the CC50 (SK-MEL-2; [21]) was > 100000 nM. For the same compound, the GI50 (U-251) was 37 nM, the CC50 (U-251; [21]) was > 100000 nM and the GI50 [14] was 37 nM. For the same compound, the CC50 [14, 21] was > 100000 nM, the GI50 [15] was 68 nM and the CC50 [15, 21] was > 100000 nM. The GI50 [16] was 16 nM, the CC50 [16, 21] was > 100000 nM and the GI50 [17] was 230 nM. The CC50 [17, 21] was > 100000 nM, the GI50 (KM12) was 35 nM and the LC50 (concentration killing 50% of cells) (KM12; read-out: LD50) was > 100000 nM. For the same compound, the GI50 (SR) was 21 nM, the LC50 (concentration giving 50% net cell kill) (SR; read-out: LD50) was > 100000 nM and the GI50 [18] was 46 nM. For the same compound, the CC50 [18, 21] was > 100000 nM, the GI50 (MDA-MB-435) was < 10 nM and the LC50 (concentration killing 50% of cells) (MDA-MB-435; read-out: LD50) was > 100000 nM. For the same compound, the GI50 (NCI-H460) was 38 nM, the CC50 (NCI-H460; [21]) was > 100000 nM and the GI50 [19] was 41 nM. The LD50 (concentration killing 50% of cells) [19] was > 100 µM, the GI50 (CAKI-1) was 43 nM and the CC50 (CAKI-1; [21]) was > 100000 nM. The GI50 [20] was 30 nM and the CC50 [20, 21] was > 100000 nM.
